Screening data deposited in PubChem BioAssay by several laboratories.
The sample as a whole holds a higher share of hits than the screen did.
HUVEC inhibit = blocks proliferation of human endothelial cells; HUVEC proliferation, CellTiter-Glo luminescence, 72 h; hits give low values; viability, % at 10 µM (by protocol); 1.1% of 86,000 active; AID 648;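 active = viability at or below 30%; inactive = viability above 30%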
HCT116 bCat-KO = beta-catenin-lacking colon tumor cell growth suppression. HCT116 beta-catenin knockout viability, CellTiter-Glo, 60 h; hits give low values. viability, % at 10 µM. 1.5% of 140,000 active. AID 818;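 active = viability at or under a set limit, the compound median less 4 SD, cut at about 6% in these data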
Pyk2 oligo antag = blocks oligomerization of human Pyk2 in cells | Q293 cells, Pyk2 FERM NanoBiT luminescence; hits give low values | z-score (the deposit names both 25 µM and 10 µM) | 0.83% of 99,000 active;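 active = Z-score of -3 or lower, scaled per plate to the spread of control and sample wells; inactive = z-score above -3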;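 also: negative z-score means lost luminescence so less FERM oligomerization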
Target sequence (Q14289 whole entry, looked up): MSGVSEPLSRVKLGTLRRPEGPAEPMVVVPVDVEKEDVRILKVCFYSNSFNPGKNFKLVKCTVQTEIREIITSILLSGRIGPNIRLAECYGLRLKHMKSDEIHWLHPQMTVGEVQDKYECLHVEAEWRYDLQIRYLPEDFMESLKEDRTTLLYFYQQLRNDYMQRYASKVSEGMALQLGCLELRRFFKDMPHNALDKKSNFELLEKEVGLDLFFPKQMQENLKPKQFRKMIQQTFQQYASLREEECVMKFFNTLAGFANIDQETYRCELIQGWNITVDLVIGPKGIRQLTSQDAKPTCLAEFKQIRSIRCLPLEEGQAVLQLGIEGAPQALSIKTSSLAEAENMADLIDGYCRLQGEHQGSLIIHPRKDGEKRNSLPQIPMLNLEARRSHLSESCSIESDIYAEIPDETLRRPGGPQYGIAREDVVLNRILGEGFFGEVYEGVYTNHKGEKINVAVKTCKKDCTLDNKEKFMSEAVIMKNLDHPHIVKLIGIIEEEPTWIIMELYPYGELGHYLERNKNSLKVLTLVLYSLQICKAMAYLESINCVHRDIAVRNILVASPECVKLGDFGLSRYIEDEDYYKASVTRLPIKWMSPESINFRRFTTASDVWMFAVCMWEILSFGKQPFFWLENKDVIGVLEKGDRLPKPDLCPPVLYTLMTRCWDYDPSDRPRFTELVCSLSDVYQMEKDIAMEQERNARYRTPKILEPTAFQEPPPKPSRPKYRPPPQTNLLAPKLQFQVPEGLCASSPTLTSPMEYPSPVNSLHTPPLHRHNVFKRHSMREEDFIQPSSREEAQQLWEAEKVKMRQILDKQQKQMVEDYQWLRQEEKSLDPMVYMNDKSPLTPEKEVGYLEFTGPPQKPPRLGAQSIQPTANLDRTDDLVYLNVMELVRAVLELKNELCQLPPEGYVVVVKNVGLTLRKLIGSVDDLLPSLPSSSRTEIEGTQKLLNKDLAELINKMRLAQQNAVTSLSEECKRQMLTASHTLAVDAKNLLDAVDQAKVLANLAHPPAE
Fibroblast inh = blocks proliferation of human lung fibroblasts; LL 47 human lung fibroblast viability, ATP luminescence; hits give low values; AID 719; 1.1% of 85,000 active; viability, % at 10 µM;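 active = viability at or below 50% in the single dose screen; inactive = viability above 50%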;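 also: compound exposure lasted 72 h before the ATP readout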
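Signal: luminescent ATP detection, CellTiter-Glo; assay system: LL 47 human lung fibroblasts; input: 1,150 cells/well; incubation: overnight cell rest, 72 h compound treatment at 37 °C; measure: % viability versus median cells-only luminescence; medium: IMEM growth medium with 15% fetal bovine serum; dosing: compound addition at 0.1% DMSO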
HCT116 PTEN-null = growth suppressors of cells with PTEN tumor suppressor deletion; HCT116 PTEN-null viability, CellTiter-Glo, 60 h; hits give low values; viability, % at 10 µM; 1.2% of 140,000 active;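 active = viability at or below a set limit, 4 SD under the median of all tested compounds, cut at about 3.7% in these data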;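 also: PTEN knockout HCT116 line with beta catenin targeted HCT116 as companion control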
H69AR inhibit = growth inhibitors of human H69AR lung tumor cells; H69AR lung tumor viability, ATP luminescence, 72 h; hits give low values; viability, % at 10 µM; AID 598; 6% of 85,000 active;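 active = viability at or below 40%; inactive = viability above 40%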;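 also: multidrug resistant small cell line overexpressing MRP-1 efflux transporter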
Numbers stand for hits; n = inactive; x = no result shown.

SMILES	HUVEC inhibit	HCT116 bCat-KO	Pyk2 oligo antag	Fibroblast inh	HCT116 PTEN-null	H69AR inhibit
CC1(C)Cc2c(C#N)c(OCC(=O)c3ccc(Cl)cc3)nc(-c3ccoc3)c2CO1	n	n	n	39.2	n	n
Cc1cc(-n2c(SCC(=O)NCc3cccs3)nc3n[nH]c(C)c3c2=N)ccc1Cl	n	n	n	n	x	24
COc1ccc2ccccc2c1/C=N\n1c(C)cc(C)c(C(N)=O)c1=O	x	n	n	x	n	x
FC(F)(F)c1cc(-c2ccc(Cl)cc2)nc2ncnn12	n	n	n	n	n	n
CCCCSc1nc(C)cc(C)c1S(=O)(=O)c1ccccc1C	x	n	n	x	n	x
CCc1nc(SCc2nc3ccccc3[nH]2)c2oc3ccccc3c2n1	n	n	n	n	n	40
COc1ccc(NS(=O)(=O)c2ccc(OC)c(OC)c2)cc1OC	n	n	n	n	n	n
CC(C)OC(=O)c1c(NC(=O)CCn2nnc3ccccc32)sc2c1CCCC2	n	n	n	x	n	n
Cc1cc(NC(=O)CSc2nc3c(c(=O)n2-c2ccc(Br)cc2)SCC3)no1	n	n	n	49.1	n	19.8
CCC(C)NC(=O)c1ccccc1NC(=O)COc1ccc(OC)cc1 (stereo not given)	n	n	n	n	n	32
CCCCCCCCC[n+]1cccc2c3ccccc3ccc21	x	1.2	n	x	1.2	x
CCc1ccc2[nH]c(=O)c(CN(CCCN3CCOCC3)C(=O)Nc3ccc(F)cc3)cc2c1	n	n	n	n	n	34
COc1cc(NC(=O)c2ccc3c(c2)OCO3)ccc1NC(=O)c1ccco1	n	n	n	n	n	n
CCOc1cc(C(=O)Nc2cnccn2)cc(OCC)c1OCC	n	n	n	n	n	24
S=C(NC1CCCCC1)N1CCN(c2ccccn2)CC1	x	n	x	x	n	x
CC(C)n1cnc2cc(NCc3ccccn3)ccc21	n	n	n	n	n	n
CN(C(=O)c1ccc(C(=O)N(C)C2CCCCC2)cc1)C1CCCCC1	n	x	x	n	x	n
CC(C)(C)N1CC(c2nc3ccccc3n2Cc2ccccc2)CC1=O (stereo not given)	n	n	n	n	n	38.2
COCCn1nnnc1C(c1ccccc1OC)N1CCc2ccccc2C1 (stereo not given)	n	x	n	n	x	n
COc1ccc(-c2nnc(NC(=O)c3ccc(S(=O)(=O)N4CCc5ccccc5C4)cc3)o2)cc1	13	n	n	n	n	18
CCc1nc2ccccc2c(=O)n1NC(=O)c1c(O)c2cccc3c2n(c1=O)CCC3	n	n	n	n	n	26
O=C(O)c1ccc(/C=N/N2CCN(Cc3ccccc3)CC2)cc1	x	n	n	x	n	x
CCCN1C(=O)/C(=N\OCC(=O)NC23CC4CC(CC(C4)C2)C3)c2ccccc21	x	n	x	x	n	x
C[n+]1ccn(CC(=O)c2ccc(Cl)cc2)c1	x	n	x	x	n	x
COC(=O)C(C)Sc1nc2c(c(-c3ccc(OC)cc3)c1C#N)-c1ccccc1C2=O (stereo not given)	n	x	n	n	x	34
SMILES	HUVEC inhibit	HCT116 bCat-KO	Pyk2 oligo antag	Fibroblast inh	HCT116 PTEN-null	H69AR inhibit
O=C(C[n+]1cccc2ccccc21)c1ccccc1	x	n	x	x	n	x
CCCCCCNc1nc(-c2ccc(OC)cc2)c(CCC(=O)O)s1	x	n	x	x	n	x
COc1cccc(CN(Cc2cccnc2)S(=O)(=O)c2ccc(-n3cnnn3)c(C)c2)c1OC	n	n	n	n	n	n
CCOC(=O)CNS(=O)(=O)c1cc(-c2nnc(Nc3ccc4c(c3)OCO4)c3ccccc23)ccc1C	x	3.6	x	x	3.5	x
Cc1nc(Cl)c(C(=O)NC(=O)NCc2ccccc2)c(C)c1Cl	x	n	x	x	n	x
CCN1CCN(c2ccc(NC(=O)c3ccc4c(c3)[nH]c(=O)n4Cc3ccc(F)cc3)cc2)CC1	x	3.4	x	x	1.8	x
CCOc1ccccc1NC(C)C(=O)Nc1cc(C(F)(F)F)ccc1N1CCOCC1 (stereo not given)	x	n	x	x	n	x
COc1cc(OC)c(C2=NOC(C(=O)NCc3ccc4c(c3)OCO4)C2)cc1Cl (stereo not given)	n	n	n	n	n	21.7
CCc1ccc(C2C(C#N)=C(N)C(C#N)(C#N)C3=CCC(C(C)(C)C)CC32)cc1 (stereo not given)	2.3	n	n	n	n	n
Nc1nc(SCC(=O)Nc2ccc(Oc3ccccc3)cc2)n[nH]1	x	n	n	x	n	x
CC(C)(C)c1ccc(C2(C)NC(=O)N(CC(=O)c3ccc[nH]3)C2=O)cc1 (stereo not given)	n	n	n	n	n	27
COc1ccc(OC)c(Nc2cc(C)nc3nc(C)nn23)c1	n	n	x	n	n	22
CCOc1ccc(NC(=O)CSc2nc3ccccc3c(=O)n2CCCC(=O)N2CCCC2)cc1	n	n	n	n	n	n
COc1ccc(-n2ncc3c(NCc4ccc5c(c4)OCO5)ncnc32)cc1	n	n	n	n	n	6.2
COc1ccc(-c2ccc(-c3nnn(CC(=O)N4CCOCC4)n3)cc2)cc1	n	n	n	38	n	24
COc1ccc(-c2nc3cnccn3c2Nc2ccc3c(c2)OCO3)cc1	n	n	x	n	n	24
O=C(/C=C/c1cccc([N+](=O)[O-])c1)NC(=S)Nc1cccc(NC(=O)c2ccccc2Cl)c1	x	n	x	x	2.8	x
O=C(Nc1nc2ccccc2s1)c1ccc(Cl)s1	n	n	x	n	n	n
CCOC(=S)SCC(=O)N1CCc2ccccc2C1C1C(=O)CCCC1=O (stereo not given)	x	n	x	x	n	x
COc1ccc2c3c(cccc13)NN=C2C	3.0	x	x	26.1	x	26.1
O=C(Cc1cccs1)N(Cc1cccs1)C1(C(=O)NC2CCCC2)CCCCC1	n	n	-3.4	n	n	n
CC(C)n1nc(C(=O)Oc2cccc(Cl)c2Cl)c2ccccc2c1=O	x	n	x	x	n	x
O=C(CSc1nnc(-c2cccnc2)n1-c1ccccc1)Nc1ccccc1	n	n	n	n	n	n
CCOC(=O)c1c(C)oc(/N=C/c2ccccc2O)c1C#N	n	n	n	n	n	n
COc1cc(C(=O)O/N=C2\C=CC(=O)C(C)=C2)cc(OC)c1OC	x	1.5	n	x	1.4	x
SMILES	HUVEC inhibit	HCT116 bCat-KO	Pyk2 oligo antag	Fibroblast inh	HCT116 PTEN-null	H69AR inhibit
COCCNc1ncnc2c1cnn2Cc1ccc(Cl)cc1	n	n	n	n	n	n
CC1=Nc2ncnn2C(c2ccccc2)/C1=N\O (stereo not given)	n	n	n	n	n	n
CC1=C(n2nnc([N+](=O)[O-])n2)C(c2cccnc2)C(C#N)=C(N)O1 (stereo not given)	x	n	x	x	n	x
COc1ccc(C(=O)Nc2ccccc2C(N)=O)cc1	n	n	n	n	n	n
Cc1oc(-c2ccc(Cl)cc2)nc1CN1CCC(C(=O)N2CCN(Cc3ccccc3)CC2)CC1	16	2.0	x	n	n	n
CCOC(=O)C1CCCN(C(=O)C2CCN(Cc3nc(-c4ccc(Cl)cc4)oc3C)CC2)C1 (stereo not given)	n	x	x	n	x	n
Cc1c(C(=O)NC2CCCc3ccccc32)oc2ccc(S(=O)(=O)N3CCOCC3)cc12 (stereo not given)	n	n	n	n	n	38
